ChEMBL document CHEMBL4689842, “EUbOPEN Chemogenomics Library wave 1” (2021)

Test system: Fibroblast
Test: Multiplex assay against human fibroblast
Type: toxicity, cell-based
Method in brief: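 Cells stained live at seeding with Hoechst33342, BioTracker Green Microtubule Cytoskeleton Dye, MitoTracker Red and Annexin V Alexa Fluor 680 were imaged on a CQ1 microscope at 37°C and 5% CO2 after compound addition. Their classification by CellPathfinder machine-learning gating ran from Hoechst high-intensity objects versus normal cells, to healthy, pyknosed or fragmented nuclei among normal cells, to mitotic or apoptotic among pyknosed cells. Tubulin, mitochondrial-mass and membrane-permeability phenotypes are per cents of healthy-nucleus cells.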

[1] = 12 h, 1 µM, compound concentration 1 uM, replicate 1
[2] = 12 h, 1 µM, compound concentration 1 uM, replicate 2
[3] = 12 h, 10 µM, compound concentration 10 uM, replicate 1
[4] = 12 h, 10 µM, compound concentration 10 uM, replicate 2
[5] = 24 h, 1 µM, compound concentration 1 uM, replicate 1
[6] = 24 h, 1 µM, compound concentration 1 uM, replicate 2
[7] = 24 h, 10 µM, compound concentration 10 uM, replicate 1
[8] = 24 h, 10 µM, compound concentration 10 uM, replicate 2
[9] = 48 h, 1 µM, compound concentration 1 uM, replicate 1
[10] = 48 h, 1 µM, compound concentration 1 uM, replicate 2
[11] = 48 h, 10 µM, compound concentration 10 uM, replicate 1
[12] = 48 h, 10 µM, compound concentration 10 uM, replicate 2

CCCSc1nc(N[C@@H]2C[C@H]2c2ccc(F)c(F)c2)c2nnn([C@@H]3C[C@H](OCCO)[C@@H](O)[C@H]3O)c2n1 [TICAGRELOR]
Population Apoptotic (%) [1]: 55%
Population Fragmented Nuclei (%) [1]: 17%
Population Healthy Nuclei (%) [1]: 48%
Population Hoechst High Intensity Objects (%) [1]: 9%
Population Membrane Permeable-Phenotype (%) [1]: 21%
Population Mitochondria Different-Phenotype (%) [1]: 5%
Population Mitotic Cells (%) [1]: 44%
Population Normal (%) [1]: 90%
Population Pyknosed Nuclei (%) [1]: 33%
Population Tubulin-Different-Phenotype (%) [1]: 46%
Total Cell Count [1]: 179
Population Apoptotic (%) [2]: 66%
Population Fragmented Nuclei (%) [2]: 1%
Population Healthy Nuclei (%) [2]: 93%
Population Hoechst High Intensity Objects (%) [2]: 5%
Population Membrane Permeable-Phenotype (%) [2]: 5%
Population Mitochondria Different-Phenotype (%) [2]: 18%
Population Mitotic Cells (%) [2]: 33%
Population Normal (%) [2]: 94%
Population Pyknosed Nuclei (%) [2]: 4%
Population Tubulin-Different-Phenotype (%) [2]: 13%
Total Cell Count [2]: 82
Population Apoptotic (%) [3]: 56%
Population Fragmented Nuclei (%) [3]: 29%
Population Healthy Nuclei (%) [3]: 27%
Population Hoechst High Intensity Objects (%) [3]: 12%
Population Membrane Permeable-Phenotype (%) [3]: 12%
Population Mitochondria Different-Phenotype (%) [3]: 78%
Population Mitotic Cells (%) [3]: 43%
Population Normal (%) [3]: 87%
Population Pyknosed Nuclei (%) [3]: 43%
Population Tubulin-Different-Phenotype (%) [3]: 90%
Total Cell Count [3]: 139
Population Apoptotic (%) [4]: 75%
Population Fragmented Nuclei (%) [4]: 7%
Population Healthy Nuclei (%) [4]: 79%
Population Hoechst High Intensity Objects (%) [4]: 11%
Population Membrane Permeable-Phenotype (%) [4]: 43%
Population Mitochondria Different-Phenotype (%) [4]: 98%
Population Mitotic Cells (%) [4]: 25%
Population Normal (%) [4]: 88%
Population Pyknosed Nuclei (%) [4]: 12%
Population Tubulin-Different-Phenotype (%) [4]: 96%
Total Cell Count [4]: 67
Population Apoptotic (%) [5]: 43%
Population Fragmented Nuclei (%) [5]: 18%
Population Healthy Nuclei (%) [5]: 62%
Population Hoechst High Intensity Objects (%) [5]: 9%
Population Membrane Permeable-Phenotype (%) [5]: 26%
Population Mitochondria Different-Phenotype (%) [5]: 12%
Population Mitotic Cells (%) [5]: 56%
Population Normal (%) [5]: 90%
Population Pyknosed Nuclei (%) [5]: 19%
Population Tubulin-Different-Phenotype (%) [5]: 50%
Total Cell Count [5]: 172
Population Apoptotic (%) [6]: 57%
Population Fragmented Nuclei (%) [6]: 3%
Population Healthy Nuclei (%) [6]: 87%
Population Hoechst High Intensity Objects (%) [6]: 2%
Population Membrane Permeable-Phenotype (%) [6]: 4%
Population Mitochondria Different-Phenotype (%) [6]: 20%
Population Mitotic Cells (%) [6]: 42%
Population Normal (%) [6]: 97%
Population Pyknosed Nuclei (%) [6]: 8%
Population Tubulin-Different-Phenotype (%) [6]: 11%
Total Cell Count [6]: 81
Population Apoptotic (%) [7]: 55%
Population Fragmented Nuclei (%) [7]: 27%
Population Healthy Nuclei (%) [7]: 33%
Population Hoechst High Intensity Objects (%) [7]: 16%
Population Membrane Permeable-Phenotype (%) [7]: 18%
Population Mitochondria Different-Phenotype (%) [7]: 67%
Population Mitotic Cells (%) [7]: 44%
Population Normal (%) [7]: 83%
Population Pyknosed Nuclei (%) [7]: 38%
Population Tubulin-Different-Phenotype (%) [7]: 94%
Total Cell Count [7]: 133
Population Apoptotic (%) [8]: 83%
Population Fragmented Nuclei (%) [8]: 7%
Population Healthy Nuclei (%) [8]: 73%
Population Hoechst High Intensity Objects (%) [8]: 8%
Population Membrane Permeable-Phenotype (%) [8]: 65%
Population Mitochondria Different-Phenotype (%) [8]: 97%
Population Mitotic Cells (%) [8]: 16%
Population Normal (%) [8]: 91%
Population Pyknosed Nuclei (%) [8]: 19%
Population Tubulin-Different-Phenotype (%) [8]: 97%
Total Cell Count [8]: 80
Population Apoptotic (%) [9]: 44%
Population Fragmented Nuclei (%) [9]: 25%
Population Healthy Nuclei (%) [9]: 55%
Population Hoechst High Intensity Objects (%) [9]: 9%
Population Membrane Permeable-Phenotype (%) [9]: 16%
Population Mitochondria Different-Phenotype (%) [9]: 5%
Population Mitotic Cells (%) [9]: 55%
Population Normal (%) [9]: 90%
Population Pyknosed Nuclei (%) [9]: 19%
Population Tubulin-Different-Phenotype (%) [9]: 36%
Total Cell Count [9]: 167
Population Apoptotic (%) [10]: 66%
Population Fragmented Nuclei (%) [10]: 27%
Population Healthy Nuclei (%) [10]: 68%
Population Hoechst High Intensity Objects (%) [10]: 10%
Population Membrane Permeable-Phenotype (%) [10]: 18%
Population Mitochondria Different-Phenotype (%) [10]: 3%
Population Mitotic Cells (%) [10]: 33%
Population Normal (%) [10]: 89%
Population Pyknosed Nuclei (%) [10]: 3%
Population Tubulin-Different-Phenotype (%) [10]: 57%
Total Cell Count [10]: 88
Population Apoptotic (%) [11]: 69%
Population Fragmented Nuclei (%) [11]: 50%
Population Healthy Nuclei (%) [11]: 31%
Population Hoechst High Intensity Objects (%) [11]: 20%
Population Membrane Permeable-Phenotype (%) [11]: 22%
Population Mitochondria Different-Phenotype (%) [11]: 62%
Population Mitotic Cells (%) [11]: 30%
Population Normal (%) [11]: 79%
Population Pyknosed Nuclei (%) [11]: 18%
Population Tubulin-Different-Phenotype (%) [11]: 90%
Total Cell Count [11]: 159
Population Apoptotic (%) [12]: 75%
Population Fragmented Nuclei (%) [12]: 32%
Population Healthy Nuclei (%) [12]: 61%
Population Hoechst High Intensity Objects (%) [12]: 5%
Population Membrane Permeable-Phenotype (%) [12]: 2%
Population Mitochondria Different-Phenotype (%) [12]: 84%
Population Mitotic Cells (%) [12]: 25%
Population Normal (%) [12]: 94%
Population Pyknosed Nuclei (%) [12]: 6%
Population Tubulin-Different-Phenotype (%) [12]: 92%
Total Cell Count [12]: 135

COc1ccc(-c2ccc3ncc4c(c3c2)n(-c2ccc(N3CCNCC3)c(C(F)(F)F)c2)c(=O)n4C)cn1.O=C(O)/C=C\C(=O)O [BGT-226]
Population Apoptotic (%) [1]: 67%
Population Fragmented Nuclei (%) [1]: 34%
Population Healthy Nuclei (%) [1]: 14%
Population Hoechst High Intensity Objects (%) [1]: 14%
Population Membrane Permeable-Phenotype (%) [1]: 26%
Population Mitochondria Different-Phenotype (%) [1]: 33%
Population Mitotic Cells (%) [1]: 32%
Population Normal (%) [1]: 85%
Population Pyknosed Nuclei (%) [1]: 50%
Population Tubulin-Different-Phenotype (%) [1]: 93%
Total Cell Count [1]: 122
Population Apoptotic (%) [2]: 81%
Population Fragmented Nuclei (%) [2]: 24%
Population Healthy Nuclei (%) [2]: 45%
Population Hoechst High Intensity Objects (%) [2]: 17%
Population Membrane Permeable-Phenotype (%) [2]: 70%
Population Mitochondria Different-Phenotype (%) [2]: 94%
Population Mitotic Cells (%) [2]: 18%
Population Normal (%) [2]: 82%
Population Pyknosed Nuclei (%) [2]: 29%
Population Tubulin-Different-Phenotype (%) [2]: 94%
Total Cell Count [2]: 45
Population Apoptotic (%) [3]: 62%
Population Fragmented Nuclei (%) [3]: 27%
Population Healthy Nuclei (%) [3]: 2%
Population Hoechst High Intensity Objects (%) [3]: 14%
Population Membrane Permeable-Phenotype (%) [3]: 50%
Population Mitochondria Different-Phenotype (%) [3]: 0%
Population Mitotic Cells (%) [3]: 37%
Population Normal (%) [3]: 85%
Population Pyknosed Nuclei (%) [3]: 69%
Population Tubulin-Different-Phenotype (%) [3]: 0%
Total Cell Count [3]: 89
Population Apoptotic (%) [4]: 100%
Population Fragmented Nuclei (%) [4]: 70%
Population Healthy Nuclei (%) [4]: 9%
Population Hoechst High Intensity Objects (%) [4]: 62%
Population Membrane Permeable-Phenotype (%) [4]: 24%
Population Mitochondria Different-Phenotype (%) [4]: 32%
Population Mitotic Cells (%) [4]: 0%
Population Normal (%) [4]: 37%
Population Pyknosed Nuclei (%) [4]: 19%
Population Tubulin-Different-Phenotype (%) [4]: 24%
Total Cell Count [4]: 675
Population Apoptotic (%) [5]: 69%
Population Fragmented Nuclei (%) [5]: 45%
Population Healthy Nuclei (%) [5]: 12%
Population Hoechst High Intensity Objects (%) [5]: 18%
Population Membrane Permeable-Phenotype (%) [5]: 58%
Population Mitochondria Different-Phenotype (%) [5]: 16%
Population Mitotic Cells (%) [5]: 30%
Population Normal (%) [5]: 81%
Population Pyknosed Nuclei (%) [5]: 41%
Population Tubulin-Different-Phenotype (%) [5]: 50%
Total Cell Count [5]: 115
Population Apoptotic (%) [6]: 83%
Population Fragmented Nuclei (%) [6]: 20%
Population Healthy Nuclei (%) [6]: 40%
Population Hoechst High Intensity Objects (%) [6]: 30%
Population Membrane Permeable-Phenotype (%) [6]: 66%
Population Mitochondria Different-Phenotype (%) [6]: 91%
Population Mitotic Cells (%) [6]: 16%
Population Normal (%) [6]: 69%
Population Pyknosed Nuclei (%) [6]: 40%
Population Tubulin-Different-Phenotype (%) [6]: 91%
Total Cell Count [6]: 43
Population Apoptotic (%) [7]: 58%
Population Fragmented Nuclei (%) [7]: 23%
Population Healthy Nuclei (%) [7]: 32%
Population Hoechst High Intensity Objects (%) [7]: 26%
Population Membrane Permeable-Phenotype (%) [7]: 38%
Population Mitochondria Different-Phenotype (%) [7]: 0%
Population Mitotic Cells (%) [7]: 41%
Population Normal (%) [7]: 73%
Population Pyknosed Nuclei (%) [7]: 44%
Population Tubulin-Different-Phenotype (%) [7]: 52%
Total Cell Count [7]: 89
Population Apoptotic (%) [8]: 100%
Population Fragmented Nuclei (%) [8]: 79%
Population Healthy Nuclei (%) [8]: 10%
Population Hoechst High Intensity Objects (%) [8]: 64%
Population Membrane Permeable-Phenotype (%) [8]: 69%
Population Mitochondria Different-Phenotype (%) [8]: 60%
Population Mitotic Cells (%) [8]: 0%
Population Normal (%) [8]: 35%
Population Pyknosed Nuclei (%) [8]: 9%
Population Tubulin-Different-Phenotype (%) [8]: 60%
Total Cell Count [8]: 614
Population Apoptotic (%) [9]: 84%
Population Fragmented Nuclei (%) [9]: 55%
Population Healthy Nuclei (%) [9]: 25%
Population Hoechst High Intensity Objects (%) [9]: 38%
Population Membrane Permeable-Phenotype (%) [9]: 58%
Population Mitochondria Different-Phenotype (%) [9]: 11%
Population Mitotic Cells (%) [9]: 15%
Population Normal (%) [9]: 61%
Population Pyknosed Nuclei (%) [9]: 19%
Population Tubulin-Different-Phenotype (%) [9]: 47%
Total Cell Count [9]: 111
Population Apoptotic (%) [10]: 62%
Population Fragmented Nuclei (%) [10]: 28%
Population Healthy Nuclei (%) [10]: 59%
Population Hoechst High Intensity Objects (%) [10]: 27%
Population Membrane Permeable-Phenotype (%) [10]: 19%
Population Mitochondria Different-Phenotype (%) [10]: 19%
Population Mitotic Cells (%) [10]: 37%
Population Normal (%) [10]: 72%
Population Pyknosed Nuclei (%) [10]: 11%
Population Tubulin-Different-Phenotype (%) [10]: 85%
Total Cell Count [10]: 188
Population Apoptotic (%) [11]: 66%
Population Fragmented Nuclei (%) [11]: 57%
Population Healthy Nuclei (%) [11]: 37%
Population Hoechst High Intensity Objects (%) [11]: 42%
Population Membrane Permeable-Phenotype (%) [11]: 50%
Population Mitochondria Different-Phenotype (%) [11]: 4%
Population Mitotic Cells (%) [11]: 33%
Population Normal (%) [11]: 57%
Population Pyknosed Nuclei (%) [11]: 4%
Population Tubulin-Different-Phenotype (%) [11]: 58%
Total Cell Count [11]: 111
Population Apoptotic (%) [12]: 25%
Population Fragmented Nuclei (%) [12]: 75%
Population Healthy Nuclei (%) [12]: 17%
Population Hoechst High Intensity Objects (%) [12]: 44%
Population Membrane Permeable-Phenotype (%) [12]: 44%
Population Mitochondria Different-Phenotype (%) [12]: 33%
Population Mitotic Cells (%) [12]: 75%
Population Normal (%) [12]: 55%
Population Pyknosed Nuclei (%) [12]: 7%
Population Tubulin-Different-Phenotype (%) [12]: 55%
Total Cell Count [12]: 94
